Experimental data: PubChem BioAssay AID488804 (Broad Institute, 2010)
The source made the active and inactive calls.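 The calls were made as follows: active = luminescence cut by over half relative to the proteasome inhibitor control, with potency below ten times the top valid dose; inactive = no activity, or signal change in the wrong direction.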

Molecular target: 26S proteasome chymotrypsin-like activity (human)
Test: proteasome function in U2OS cells – cell-based, luminescence, dry powder, set 2, counter-screen, dose response (AID 488804)
Details: Proteasome-Glo chymotrypsin luminescence; for activity change, negative = inhibition: at 38 µM (top of the series)
Outline: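 Compound dosing: Eight-point threefold dilution series, 16.5 mM top stock; material: human U2OS osteosarcoma cells, proteasome chymotrypsin-like activity; incubation: cells 24 h/37 °C, compounds 4 h, reagent 2 h RT; replicates: duplicates; measured by: Proteasome-Glo chymotrypsin luminescence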

Row | SMILES | activity change, negative = inhibition | AC50 [µM]
1 | CN(C)CCNC(=O)c1cc(-c2ccccc2)on1 | inactive | –
2 | O=C(NCCCO)c1cc(-c2ccccc2)on1 | inactive | –
3 | c1ccc(-c2nnc(-c3ccccn3)nc2N2CCN(c3ccncc3)CC2)cc1 | inactive | –
4 | c1ccc(-c2nnc(-c3ccccn3)nc2NCCN2CCOCC2)cc1 | inactive | –
5 | O=C(NCCCCO)c1cc(-c2ccccc2)on1 | inactive | –
6 | Cc1cccc(CNc2nc(-c3ccccn3)nnc2-c2ccccc2)c1 | inactive | –
7 | CC(C)(C)CCNc1nc(-c2ccccn2)nnc1-c1ccccc1 | inactive | –
8 | O=C(NCCN1CCCCC1)c1cc(-c2ccccc2)on1 | inactive | –
9 | O=C(NCCCN1CCOCC1)c1cc(-c2ccccc2)on1 | inactive | –
10 | Cc1cccc(CNC(=O)c2cc(-c3ccccc3)on2)c1 | inactive | –
11 | OCC1CCN(c2nc(-c3ccccn3)nnc2-c2ccccc2)CC1 | inactive | –
12 | Cc1ccccc1CNC(=O)c1cc(-c2ccccc2)on1 | inactive | –
13 | O=C(NCCCn1ccnc1)c1cc(-c2ccccc2)on1 | inactive | –
14 | Cc1ccc(CNC(=O)c2cc(-c3ccccc3)on2)cc1 | inactive | –
15 | Cc1cccc(Nc2nc(-c3ccccn3)nnc2-c2ccccc2)n1 | inactive | –
16 | c1ccc(-c2nnc(-c3ccccn3)nc2N2CCC(N3CCOCC3)CC2)cc1 | inactive | –
17 | O=C(NC1CCc2ccccc2C1)c1cc(-c2ccccc2)on1 (centres undefined) | inactive | –
18 | O=C(NCCN1CCOCC1)c1cc(-c2ccccc2)on1 | inactive | –
19 | c1ccc(-c2nnc(-c3ccccn3)nc2NCC2CC2)cc1 | inactive | –
20 | c1ccc(-c2nnc(Nc3nc(-c4ccccn4)nnc3-c3ccccc3)s2)cc1 | inactive | –

Row | SMILES | activity change, negative = inhibition | AC50 [µM]
21 | CN1CCN(C(=O)c2cc(-c3ccccc3)on2)CC1 | inactive | –
22 | Cc1cccc(NC(=O)c2cc(-c3ccccc3)on2)n1 | – | 2.63
23 | Cn1c(NC(=O)c2cc(-c3ccccc3)on2)nc2ccccc21 | inactive | –
24 | CCCCNC(=O)c1cc(-c2ccccc2)on1 | – | 38
25 | O=C(c1cc(-c2ccccc2)on1)N1CCc2cccnc21 | inactive | –
26 | c1ccc(-c2nnc(-c3ccccn3)nc2Nc2cnc3ccccc3n2)cc1 | inactive | –
27 | c1ccc(-c2cnc(Nc3nc(-c4ccccn4)nnc3-c3ccccc3)s2)cc1 | inactive | –
28 | O=C(Nc1cn2ccccc2n1)c1cc(-c2ccccc2)on1 | – | 6.99
29 | O=C(c1cc(-c2ccccc2)on1)N1CCC(N2CCCC2)CC1 | inactive | –
30 | c1ccc(-c2nnc(-c3ccccn3)nc2Nc2nc3ccccc3s2)cc1 | inactive | –
31 | O=C(Nc1cnc2ccccc2c1)c1cc(-c2ccccc2)on1 | inactive | –
32 | O=C(NCc1ccccc1)c1cc(-c2ccccc2)on1 | inactive | –
33 | Cc1ccc(Nc2nc(-c3ccccn3)nnc2-c2ccccc2)cn1 | inactive | –
34 | O=C(c1cc(-c2ccccc2)on1)N1CCC(N2CCOCC2)CC1 | inactive | –
35 | O=C(NCC1CC1)c1cc(-c2ccccc2)on1 | inactive | –
36 | CN1CCN(c2nc(-c3ccccn3)nnc2-c2ccccc2)CC1 | inactive | –
37 | O=C(Nc1ncc2ccccc2n1)c1cc(-c2ccccc2)on1 | – | 23.5
38 | Cc1ccccc1CNc1nc(-c2ccccn2)nnc1-c1ccccc1 | inactive | –
39 | c1ccc(-c2nnc(-c3ccccn3)nc2NCC2CCCCC2)cc1 | inactive | –
40 | OCCCNc1nc(-c2ccccn2)nnc1-c1ccccc1 | inactive | –

Row | SMILES | activity change, negative = inhibition | AC50 [µM]
41 | c1ccc(-c2csc(Nc3nc(-c4ccccn4)nnc3-c3ccccc3)n2)cc1 | inactive | –
42 | O=C(Nc1nc2ccccc2s1)c1cc(-c2ccccc2)on1 | inactive | –
43 | O=C(Nc1ccc2ccccc2n1)c1cc(-c2ccccc2)on1 | inactive | –
44 | c1ccc(CNc2nc(-c3ccccn3)nnc2-c2ccccc2)cc1 | inactive | –
45 | O=C(NC1Cc2ccccc2C1)c1cc(-c2ccccc2)on1 | inactive | –
46 | O=C(NCC1CCCCC1)c1cc(-c2ccccc2)on1 | inactive | –
47 | O=C(c1cc(-c2ccccc2)on1)N1CCC(CO)CC1 | inactive | –
48 | C=CCNc1nc(-c2ccccn2)nnc1-c1ccccc1 | inactive | –
49 | Cn1c(-c2ccccc2)cnc1NC(=O)c1cc(-c2ccccc2)on1 | inactive | –
50 | c1ccc(-c2nnc(-c3ccccn3)nc2NCCCN2CCOCC2)cc1 | inactive | –
51 | O=C(Nc1nnc(-c2ccccc2)s1)c1cc(-c2ccccc2)on1 | inactive | –
52 | CC(C)(C)CCNC(=O)c1cc(-c2ccccc2)on1 | inactive | –
53 | Cn1c(-c2ccccc2)cnc1Nc1nc(-c2ccccn2)nnc1-c1ccccc1 | inactive | –
54 | CN(C)c1nc(-c2ccccn2)nnc1-c1ccccc1 | inactive | –
55 | Cc1ccc(CNc2nc(-c3ccccn3)nnc2-c2ccccc2)cc1 | inactive | –
56 | O=C(c1cc(-c2ccccc2)on1)N1CCN(c2ccncc2)CC1 | inactive | –
57 | O=C(Nc1nc(-c2ccccc2)cs1)c1cc(-c2ccccc2)on1 | inactive | –
58 | O=C(Nc1ncc(-c2ccccc2)o1)c1cc(-c2ccccc2)on1 | – | 38
59 | Cc1ccc(NC(=O)c2cc(-c3ccccc3)on2)cn1 | inactive | –
